# Rows were chosen to be rich in hits. Some 2.4% of all compounds tested hit in one or more screens of this group.
# Rin1 Abl inh: inhibitors of Rin1-Abl protein binding, primary screen, biochemical, TR-FRET. Tyrosine-protein kinase ABL1 (Homo sapiens) + Ras and Rab interactor 1 (Homo sapiens), …. inhibition, % at 7.35 µM. actives 0.4% (n = 360,000). AID 588664, 2011; in the data active = inhibition above about 5%, passing the limit was not always enough
# TPT1 inh: Candida albicans TPT1 enzyme inhibitors, primary screen, biochemical, fluorescence polarization. recombinant caTPT1, FP RNA substrate dephosphorylation. actives 0.81% (n = 300,000). tRNA 2'-phosphotransferase TPT1 (Candida albicans SC5314). inhibition, % at 5 µM;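 active = inhibition above the mean of all tested compounds plus 3 SD, set per screening campaign, cut at about 24% in these data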;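 note: plate controls were DMSO alone for no effect and ferristatin control at 100 nM for full effect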
# Rpn11 block: Rpn11 (PSMD14) deubiquitinase inhibitors, primary screen, biochemical, fluorescence polarization, uHTS; human 26S proteasome, Ub4-pepOG fluorescence polarization; 20S core pre-blocked with epoxomicin; inhibition, % at 20 µM; actives 0.59% (n = 360,000); AID 588493, 2011;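 active = inhibition at 20 µM, scaled to each plate's controls, above about 33%, limit read from the data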
# CSN deneddyl inh: inhibitors of CSN-mediated cullin deneddylation, primary screen, biochemical, fluorescence polarization, uHTS; inhibition, % at 12.5 µM; Purified CSN, SCF-Nedd8-OG deneddylation; actives 0.38% (n = 360,000); COP9 signalosome complex subunit 5 (Homo sapiens), Q92905;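 active = pattern-corrected inhibition above about 35%, with an unprinted fluorescence ratio check between 0.5 and 1.5, limit read from the data, passing the limit was not always enough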;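 note: 0% = enzyme with substrate and 100% = substrate without enzyme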
#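 Material: human Csn5 produced in HEK293T cells; Input: enzyme 0.24 nM; Reagent: SCFSkp2-Nedd8OG substrate at 10 nM final; Dosing: 12.5 µM compound; Incubation: 90 min reaction at room temperature; Detection: fluorescence polarization of the substrate; Evaluation: % inhibition of substrate cleavage by Csn5; Control set: substrate-only high control, full reaction low control.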
# HNF4A DNA FP: change in binding of human HNF4A to DNA, primary screen, biochemical, fluorescence polarization, FITC-DNA | Hepatocyte nuclear factor 4-alpha (Homo sapiens), P41235 | 1 h | activity change, % at 10 µM | actives 0.3% (n = 360,000) | AID 1224865, 2016; in the data active = activity change above about 30%, passing the limit was not always enough
# Neddylation inh: inhibitors of cullin neddylation, primary screen, biochemical, TR-FRET, uHTS, NAE and Ubc12. inhibition, % at 25 µM. actives 0.58% (n = 360,000); in the data active = inhibition above about 36%
# Target sequence (P61081 whole entry, looked up): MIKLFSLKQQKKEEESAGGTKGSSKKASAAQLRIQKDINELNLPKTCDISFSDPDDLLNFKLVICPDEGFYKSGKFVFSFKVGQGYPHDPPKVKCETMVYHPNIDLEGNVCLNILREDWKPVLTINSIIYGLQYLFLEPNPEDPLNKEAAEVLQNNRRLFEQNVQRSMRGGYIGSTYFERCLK
# Target sequence (Q13564 whole entry, looked up): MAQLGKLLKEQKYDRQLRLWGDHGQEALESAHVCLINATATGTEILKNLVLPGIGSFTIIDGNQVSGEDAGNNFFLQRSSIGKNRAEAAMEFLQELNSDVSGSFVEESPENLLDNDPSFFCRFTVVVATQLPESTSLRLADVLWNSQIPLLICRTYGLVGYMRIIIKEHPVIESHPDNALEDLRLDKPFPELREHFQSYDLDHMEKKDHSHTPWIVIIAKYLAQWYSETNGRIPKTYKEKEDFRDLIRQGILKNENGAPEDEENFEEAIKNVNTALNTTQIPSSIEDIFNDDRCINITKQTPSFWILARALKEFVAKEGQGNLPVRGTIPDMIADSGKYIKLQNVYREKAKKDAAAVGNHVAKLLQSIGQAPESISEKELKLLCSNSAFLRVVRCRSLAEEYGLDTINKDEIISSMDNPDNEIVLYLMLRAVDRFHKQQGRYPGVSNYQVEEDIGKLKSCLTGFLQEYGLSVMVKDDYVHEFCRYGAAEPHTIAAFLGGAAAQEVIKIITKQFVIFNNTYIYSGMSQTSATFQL
# Rpn11 inh conf: Rpn11 (PSMD14) deubiquitinase inhibitors, confirmation, biochemical, fluorescence polarization, single concentration. purified human 26S proteasome, Ub4-pepOG fluorescence polarization; proteasome pretreated with epoxomicin. actives 29% (n = 1,900). shares compounds with Rpn11 block. inhibition, % at 20 µM
# MMP-2 counter: MMP-2 enzyme inhibition, confirmation, counter-screen for RPN11 inhibitor project, biochemical, fluorescence, single concentration | shares compounds with Rpn11 block | recombinant MMP-2, FRET peptide cleavage fluorescence | inhibition, % at 20 µM | actives 4% (n = 1,900) | AID 602330, 2012;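 note: human MMP-2 activated beforehand with APMA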
# Thrombin FP: bovine thrombin protease inhibition, confirmation, counter-screen for Rpn11 inhibitor project, biochemical, fluorescence polarization, single concentration; inhibition, % at 20 µM; actives 13% (n = 1,900); AID 602333, 2012; bovine thrombin cleavage of Ub4-pepOG; shares compounds with Rpn11 block;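 active = mean inhibition at least 40% at 20 µM, or signal 3 deviations below plate average, so some actives read negative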;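 note: plate controls were thrombin with DMSO for no effect and buffer wells lacking thrombin for full effect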
# * marks the source's active call; other numbers are inactive results; · = not tested or not shown. Cut-off read from the data, not from the text of the source, unless noted: active = inhibition above about 40%; inactive = the rest.
SMILES,Rin1 Abl inh,TPT1 inh,Rpn11 block,CSN deneddyl inh,HNF4A DNA FP,Neddylation inh,Rpn11 inh conf,MMP-2 counter,Thrombin FP
O=C(NN=Cc1ccc(N(CCCl)CCCl)cc1)C(=O)c1c[nH]c2ccccc12,2.9,·,51.7*,6.2,7.9,8.2,57.2*,13.7,34.3
Cc1ccc(Cn2cc(C=O)c(-c3ccc(C)cc3)n2)cc1,-2.3,0.2,37.1*,-4.8,2.0,1.6,3.3,3.1,-16.1
CN1C2CNC(=O)CC1C1CCC2C1 (stereo not given),-0.1,·,2.5,0.7,1.7,5.5,·,·,·
COc1ccccc1NC(=O)c1cn(CCC#N)nc1-c1cccc(Cl)c1,0.0,·,1.9,1.6,0.4,-8.1,·,·,·
CC(C)OCCCNC(=O)c1c(N)n(CC2CCCO2)c2nc3ccccc3nc12 (stereo not given),9.8,2.8,45.1*,35.6*,5.5,·,7.0,-12.6,4.5
Cc1ccc(N2C(=O)/C(=C/N3CCN(C(=O)c4ccco4)CC3)C(=O)NC2=S)cc1C,0.8,17.2,88.3*,15.0,2.4,-2.0,10.5,7.3,-0.9
FC(F)(F)c1ccc(-c2ccc3c(c2)CNCc2cnnn2-3)cc1,3.8,·,-1.0,-0.8,-1.6,-4.3,·,·,·
COC(=O)[C@@]1(Sc2ccc(C)cc2)CC(=O)N(P(=O)(OC)OC)[C@@H]1c1ccccc1,·,·,·,-1.5,0.0,5.9,·,·,·
O=C1NC(=O)N(c2ccc(Cl)cc2)C(=O)/C1=C/c1coc2ccc(O)cc2c1=O,-2.7,10.9,53.6*,14.3,1.1,11.9,-19.0,5.6,-11.2
CCCCCSc1cc(OC)c(CCNC)cc1OC,-1.4,-1.7,138.3*,-4.0,-6.6,4.6,12.7,-21.0,2.0
NS(=O)(=O)c1ccc(N=Cc2c(O)n(-c3ccccc3)c(=O)[nH]c2=O)cc1,1.2,8.9,10.0,1.7,8.0,-15.3,·,·,·
COc1ccc(Cn2c(O)c(/C=N/NC(=O)c3ccccc3)c(=O)[nH]c2=O)cc1,-1.4,8.2,13.2,13.6,7.7,·,·,·,·
Cn1c(O)c(/C=N/c2ncccn2)c(=O)n(C)c1=O,2.6,6.3,6.9,1.3,-0.2,-2.2,·,·,·
CCCOP(=O)(OCCC)C(NC(=O)c1cc(OC)c(OC)c(OC)c1)c1ccccc1 (stereo not given),3.9,-2.5,139.6*,-6.6,128.8*,-4.6,2.1,-26.4,-1.6
CCn1c(O)c(C=Nc2ccc(N3CCOCC3)c(Br)c2)c(=O)n(CC)c1=S,-4.0,3.6,26.1,7.2,-2.5,30.9,·,·,·
COc1ccc(CCn2c(O)c(C=NCCCO)c(=O)[nH]c2=O)cc1OC,0.8,2.5,-5.7,-3.6,3.0,-2.0,·,·,·
CCCCCCCSc1cc(OC)c(CCNC)cc1OC,-1.5,0.8,-3.4,-5.3,3.9,-9.2,·,·,·
Cc1cccc(CN2CCN(CC(=O)N3CCC4(CC3)OCCO4)C2=O)c1,7.2,-7.6,80.8*,-0.7,4.6,-8.2,-17.9,-3.1,-13.6
Cc1cc(C=C2C(=O)N(C)C(=S)N(C)C2=O)c(C)n1-c1ccncc1,-0.1,18.7,42.1*,9.9,-6.4,-16.2,7.3,-10.0,11.1
Cc1cc(/C=C2/C(=O)NC(=O)N(c3ccc(Br)cc3)C2=O)c(C)n1C,-1.8,12.5,51.6*,12.8,2.9,1.6,6.3,4.6,-57.3
COc1ccc(-n2nnnc2C(CCc2ccccc2)N2CCC(n3c(=O)[nH]c4ccccc43)CC2)cc1 (stereo not given),5.0,·,1.7,1.0,-1.5,-1.5,·,·,·
C=Cc1ccc(Cn2c(C(=O)O)c(C=O)c3ccccc32)cc1,0.7,8.2,37.8*,13.7,3.2,2.2,154.8*,-2.2,60.4*
Fc1cccc(-c2ccc3c(c2)CNCc2cnnn2-3)c1,1.3,·,7.4,-0.6,-1.9,4.4,·,·,·
CCOP(=O)(CCP(=O)(OCC)OCC)OCC.C[CH2][Sn]([Cl])([Cl])[CH2]C,5.1,·,-2.8,-2.5,3.5,-3.5,·,·,·
Cc1cccn2c(=O)c3cc(C(=O)N4CCC5(CC4)OCCO5)n(C)c3nc12,-0.3,-4.0,69.4*,-5.7,-0.5,·,-7.5,-2.8,-8.4
Cc1ccc(/C=C2\C(=O)NC(=S)N(c3ccc(F)cc3)C2=O)o1,5.0,·,41.3*,26.4,24.8,-21.7,44.2*,54.9*,56.6*
CCOP(=O)(OCC)/C(C#N)=C/c1ccoc1,-1.1,·,53.8*,6.8,10.0,0.4,0.2,-60.1,-9.4
Cc1cc(/C=C2\C(=O)NC(=O)N(c3ccc(Br)cc3)C2=O)c(C)n1C,-1.7,15.9,29.8,17.6,1.9,3.9,·,·,·
O=C(N/N=C/c1c(O)n(CCc2ccc(F)cc2)c(=O)[nH]c1=O)c1ccccc1,0.8,6.8,38.6*,6.0,3.4,·,18.2,-29.8,-16.5
